According to ChEMBL document CHEMBL1137383, “New efficient substrates for semicarbazide-sensitive amine oxidase/VAP-1 enzyme: analysis by SARs and computational docking” (J Med Chem, 2006):
Active and inactive are the calls of the source. No cut-off for these calls is given here.

Assays:
[1] = target: T1, Amine oxidase [copper-containing] 3 (Homo sapiens) (UniProt Q16853); experiment: Activity of human SSAO measured as hydrogen peroxide production at 1 mM relative to benzylamine oxidation; format: functional
T1 sequence (whole entry): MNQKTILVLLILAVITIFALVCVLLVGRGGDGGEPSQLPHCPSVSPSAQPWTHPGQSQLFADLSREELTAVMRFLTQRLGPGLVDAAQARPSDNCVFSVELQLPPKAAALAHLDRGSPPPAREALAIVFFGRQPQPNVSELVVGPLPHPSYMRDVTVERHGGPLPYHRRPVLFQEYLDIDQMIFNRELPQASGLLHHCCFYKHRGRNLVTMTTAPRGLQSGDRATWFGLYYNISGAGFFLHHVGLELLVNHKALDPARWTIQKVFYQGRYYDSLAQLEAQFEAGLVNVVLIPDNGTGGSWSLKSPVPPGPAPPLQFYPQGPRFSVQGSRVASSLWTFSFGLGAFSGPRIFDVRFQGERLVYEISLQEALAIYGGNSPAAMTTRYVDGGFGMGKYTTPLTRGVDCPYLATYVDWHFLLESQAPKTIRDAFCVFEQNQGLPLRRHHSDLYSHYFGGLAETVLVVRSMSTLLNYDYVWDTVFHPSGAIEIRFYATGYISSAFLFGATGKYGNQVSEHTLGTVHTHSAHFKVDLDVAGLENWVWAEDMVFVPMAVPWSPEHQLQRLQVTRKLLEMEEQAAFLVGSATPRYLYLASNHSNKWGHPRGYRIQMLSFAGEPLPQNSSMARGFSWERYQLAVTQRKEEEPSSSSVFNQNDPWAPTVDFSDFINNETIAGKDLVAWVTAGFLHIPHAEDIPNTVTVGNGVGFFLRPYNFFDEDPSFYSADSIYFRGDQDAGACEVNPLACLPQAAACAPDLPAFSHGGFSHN
Procedure, shortened: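 Human recombinant VAP-1 (0.1 µg protein/assay) in 0.2 mol/L phosphate buffer pH 7.4, 50 min at 37 °C; amine at 1 mM added with HRP/Amplex Red mix. H2O2 fluorescence (ex 545/em 590) read every 5 min, quantified against H2O2 standard curve; semicarbazide-preincubated (250 µM, 20 min) background subtracted. Mean percentage relative to benzylamine-derived H2O2.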

[2] = target: T2, Amine oxidase [copper-containing] 3 (Mus musculus) (UniProt O70423); experiment: Activity of mouse SSAO measured as hydrogen peroxide production at 100 uM relative to benzylamine oxidation; format: functional
T2 sequence (whole entry): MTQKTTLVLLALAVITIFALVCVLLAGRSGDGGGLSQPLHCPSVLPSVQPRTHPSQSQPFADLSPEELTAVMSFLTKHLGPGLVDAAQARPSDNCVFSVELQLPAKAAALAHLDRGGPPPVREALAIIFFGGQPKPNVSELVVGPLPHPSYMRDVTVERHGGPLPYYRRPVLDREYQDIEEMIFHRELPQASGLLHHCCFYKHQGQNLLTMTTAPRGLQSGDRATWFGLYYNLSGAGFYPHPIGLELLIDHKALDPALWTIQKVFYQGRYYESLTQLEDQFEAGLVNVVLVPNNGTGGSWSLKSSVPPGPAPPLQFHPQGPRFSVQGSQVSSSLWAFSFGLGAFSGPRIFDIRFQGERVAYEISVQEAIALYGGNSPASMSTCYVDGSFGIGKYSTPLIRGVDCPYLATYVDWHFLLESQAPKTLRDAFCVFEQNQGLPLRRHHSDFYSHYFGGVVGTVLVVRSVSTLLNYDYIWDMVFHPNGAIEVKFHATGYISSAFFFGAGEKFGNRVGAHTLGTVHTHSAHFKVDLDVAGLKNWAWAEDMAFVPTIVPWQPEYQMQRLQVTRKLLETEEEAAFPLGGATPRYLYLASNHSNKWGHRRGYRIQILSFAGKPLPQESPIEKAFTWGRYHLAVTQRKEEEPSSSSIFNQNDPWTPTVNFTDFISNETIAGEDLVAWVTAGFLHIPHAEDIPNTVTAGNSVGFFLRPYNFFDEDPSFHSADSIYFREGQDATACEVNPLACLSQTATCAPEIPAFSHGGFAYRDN
Procedure, shortened: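 Mouse adipose tissue membranes (Swiss mice, 1 µg protein/assay) in 0.2 mol/L phosphate buffer pH 7.4, 50 min at 37 °C; amine at 100 µM added with HRP/Amplex Red. H2O2 fluorescence (ex 545/em 590) vs H2O2 standard curve, minus 250 µM semicarbazide (20 min preincubation) background. Mean percentage relative to benzylamine-derived H2O2.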

Adipocyte [3] = experiment: Stimulation of glucose transport in mouse adipocytes at 0.1 mM in presence of sodium orthovanadate; format: functional, cell-based
Procedure, shortened: (§1)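 Adipocytes from internal fat pads of male Swiss mice (30-35 g), collagenase-isolated, incubated 45 min at 37 °C with amine ± 1 mM sodium orthovanadate (± 1 mM semicarbazide); then 2-deoxy-D-[3H]glucose (0.1 mM final) uptake over 10 min. Two experiments in triplicate, mean ± SEM.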

Adipocyte [4] = experiment: Stimulation of glucose transport in mouse adipocytes at 1 mM in presence of sodium orthovanadate; format: functional, cell-based; procedure, shortened: as §1

| Structure (SMILES) | Activity [1] | Activity [2] | Activity (Adipocyte [3]) | Activity (Adipocyte [4]) |
| --- | --- | --- | --- | --- |
| C=CCOC(=O)NCc1cccc(CN)c1 | 21% | 49% | – | – |
| CCCCc1ccc(CN)cc1 | 5% | 24% | – | – |
| CC(C)c1ccc(CN)cc1 | 0% | 0% | – | – |
| COc1ccc(O)c(CN)c1 | 0% | 0% | – | – |
| NCc1cccc([N+](=O)[O-])c1O | 0.11% | 5.47% | – | – |
| NCc1ccc(C(=O)O)cc1 | 0% | 4.06% | – | – |
| NCc1ccc(CN)cc1 | 0% | 0% | – | – |
| NCc1ccc(C(=O)NCc2cccc(CN)c2)cc1 | 17% | 12% | – | – |
| NCc1ccc(OCc2ccccc2)cc1 | 0% | 0% | – | – |
| NCc1ccc(OC(F)(F)F)cc1OC(F)(F)F | 0% | 0% | – | – |
| NCCc1ccc(F)cc1 | 35% | 18% | – | – |
| CC(C)(C)c1ccc(CN)cc1 | 0% | 1% | – | – |
| NCCc1ccccc1 | 21% | 19% | – | – |
| NCc1ccc(C(F)(F)F)cc1 | 4% | 35% | – | – |
| CC(=O)N[C@H](C(=O)NCc1cccc(CN)c1)c1ccccc1 | 2% | 13% | – | – |
| COc1cccc2[nH]cc(CCN)c12 | 0% | 5.54% | – | – |
| NCCc1ccc(O)c(O)c1 | 0% | 0% | – | – |
| Cc1ccc(CN)cc1 | 0% | 0% | – | – |
| NCc1ccccc1F | 1.3% | 44% | – | – |
| NCc1ccccc1 | 100% | 100% | Active | Active |
| NCc1cccc(CNC(=O)c2ccccc2)c1 | 17% | 58% | – | – |
| COc1ccc(CCN)cc1OC | 0% | 3.8% | – | – |
| NCc1cccc(CNC(=O)c2ccc(O)cc2)c1 | 5% | 26% | – | – |

| Structure (SMILES) | Activity [1] | Activity [2] | Activity (Adipocyte [3]) | Activity (Adipocyte [4]) |
| --- | --- | --- | --- | --- |
| NCc1ccc(F)cc1 | 134% | 127% | – | – |
| NCc1cccc(CNC(=O)CI)c1 | 38% | 61% | – | – |
| NCCCc1ccccc1 | 44% | 40% | – | – |
| COc1cc(CN)cc(OC)c1 | 0% | 0.75% | – | – |
| NCc1cccc(CNC(=O)c2ccc(O)cc2O)c1 | 0% | 0% | – | – |
| NCc1cccc(CN)c1 | 0% | 0% | – | – |
| NCc1ccc(-c2ccccc2)cc1 | 0% | 3.77% | – | – |
| NCCCCc1ccccc1 | 166% | 71% | Active | Active |
| NCc1c(O)ccc2ccccc12 | 0% | 0% | – | – |
| NCCOc1ccccc1 | 17.9% | 14.6% | – | – |
| COc1ccc(CN)c2ccccc12 | 0.7% | 0% | – | – |
| COc1ccc(CN)cc1 | 0% | 4.56% | – | – |
| Cc1ccc(CN)cc1F | 88% | 133% | – | – |
| CCC(=O)NCc1cccc(CN)c1 | 4% | 27% | – | – |
| NCc1ccc(OC(F)(F)F)cc1 | 0% | 66.2% | – | – |
| NCc1ccc(O)c(Br)c1 | 0% | 0% | – | – |
| Cc1ccc(S(=O)(=O)NCc2cccc(CN)c2)cc1 | 12% | 14% | – | – |
| CC(=O)NCc1cccc(CN)c1 | 3% | 16% | – | – |
| COc1cc(F)cc(CN)c1 | 2.53% | 4.86% | – | – |
| CCc1ccc(CN)cc1 | 14% | 26% | – | – |
| NCc1cccc(CNC(=O)c2ccc(Br)cc2)c1 | 16% | 46% | – | – |
| CC(N)c1cccc2ccccc12 (centres undefined) | 11% | 0% | – | – |
